This passage reports IC50 results from ChEMBL document CHEMBL1131430, “Discovery and structure-activity relationship of the first non-peptide competitive human glucagon receptor antagonists” (J Med Chem, 1998).

In general, IC50 refers to the point on the concentration scale where inhibition reaches its midpoint.

T1 sequence (P47871 whole entry): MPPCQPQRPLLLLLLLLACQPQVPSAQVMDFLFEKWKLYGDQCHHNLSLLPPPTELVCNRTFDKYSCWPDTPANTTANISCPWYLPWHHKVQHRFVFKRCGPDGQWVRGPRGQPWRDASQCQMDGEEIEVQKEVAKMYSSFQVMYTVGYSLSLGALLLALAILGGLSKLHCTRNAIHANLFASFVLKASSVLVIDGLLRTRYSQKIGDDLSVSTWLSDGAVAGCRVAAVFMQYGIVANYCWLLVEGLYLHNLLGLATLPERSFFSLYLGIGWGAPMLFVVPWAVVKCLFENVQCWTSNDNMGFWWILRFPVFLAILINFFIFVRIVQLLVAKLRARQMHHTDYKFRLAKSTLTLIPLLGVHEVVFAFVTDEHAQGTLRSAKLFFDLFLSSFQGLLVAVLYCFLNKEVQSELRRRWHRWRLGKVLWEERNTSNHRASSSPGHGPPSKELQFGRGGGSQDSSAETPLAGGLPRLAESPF

The target of the first test is T1, Glucagon receptor (Homo sapiens, UniProt P47871). Kind of test: Binding affinity towards cloned human glucagon receptor in BHK cells. The class given is cell-based. Summed up:
(§1)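 Competition binding on plasma membranes (0.5 μg protein/well) from BHK cells stably expressing recombinant human glucagon receptor, selected with 0.5 mg/mL G-418. Nonspecific binding with 10⁻⁶ M glucagon. Filtration, gamma counting; IC50 mean ± SD, n = 2.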
Take `O=C(CSc1nc2ccccc2s1)c1ccc(O)c(O)c1`: the IC50 turned out to be 73 µM.
Still for that read-out and setting: the result for `O=C(CSc1nc2ccc([N+](=O)[O-])cc2[nH]1)c1ccc(O)c(O)c1` reads 55 µM; that for `O=C(CSc1nc2ccccc2[nH]1)c1cccc(O)c1`, 380 µM.
Still for that read-out and setting: for `O=C(CSc1nc2cc(OCc3ccccc3)ccc2[nH]1)c1ccc(O)c(O)c1` the value was 18 µM.
As for `O=C(CSc1nc2ccccc2[nH]1)c1ccc(O)c(Cl)c1`, the IC50 was 12 µM.
Consider `Oc1ccc(C(O)CSc2nc3ccccc3[nH]2)cc1Cl` (stereo not drawn), for which the IC50 was greater than 500 µM.
On the same count and under the same terms, for `O=C(CSc1ncc[nH]1)c1ccc(O)c(O)c1` the value was greater than 500 µM; for `COC(=O)c1cccc(COc2ccc3[nH]c(SCC(=O)c4ccc(O)c(Cl)c4)nc3c2)c1`, 9.2 µM; for `O=C(CSc1nc2ccccc2[nH]1)c1ccc(Cl)c(Cl)c1`, greater than 500 µM.
Turning to `O=C(CSc1nc2ccccc2[nH]1)c1ccccc1`, the concentration for half-maximal inhibition (IC50) was greater than 500 µM.
Same read-out and setting: the result for `O=C(CSc1nc2ccccc2o1)c1ccc(O)c(O)c1` reads 250 µM; that for `CC(C)(C)c1ccc2nc(SCC(=O)c3ccc(O)c(O)c3)[nH]c2c1`, 5.4 µM.
Same read-out and setting: the result for `O=C(O)c1cccc(C(=O)CSc2nc3ccccc3[nH]2)c1` reads greater than 500 µM.
`Cn1c(SCC(=O)c2ccc(O)c(O)c2)nc2ccccc21`: the 50% inhibitory concentration (IC50) was greater than 500 µM.
The same measure, in the same setting: the result for `O=C(CCCSc1nc2ccccc2[nH]1)c1ccc(O)c(O)c1` reads greater than 500 µM; that for `O=C(CSc1nc2ccccc2[nH]1)c1ccc(O)c(C(=O)O)c1`, 200 µM; that for `COc1ccc(C(=O)CSc2nc3ccccc3[nH]2)cc1OC`, greater than 500 µM.
The same measure, in the same setting: for `O=C(O)c1ccc(C(=O)CSc2nc3ccccc3[nH]2)cc1` the value was greater than 500 µM; for `CO/N=C(/CSc1nc2ccccc2[nH]1)c1ccc(O)c(Cl)c1`, greater than 500 µM.
For the molecule `O/N=C(/CSc1nc2ccccc2[nH]1)c1ccc(O)c(Cl)c1`, the IC50 was greater than 500 µM.
Same read-out and setting: the result for `Oc1ccc(/C(CSc2nc3ccccc3[nH]2)=N\OCc2ccccc2)cc1Cl` reads greater than 500 µM.
For the molecule `COc1cc(C(=O)CSc2nc3ccccc3[nH]2)ccc1O`, the IC50 was determined as 41 µM.
`O=C(CSc1nc2cc(Cl)c(Cl)cc2[nH]1)c1ccc(O)c(O)c1` yielded an IC50 of 20 µM.
The molecule `O=C(CSc1nc(-c2ccccc2)c(-c2ccccc2)[nH]1)c1ccc(O)c(O)c1` returned an IC50 of 180 µM.
Same read-out and setting: the result for `O=C(CSc1nc2ccccc2[nH]1)c1ccc(O)cc1` reads greater than 60 µM; that for `COC(=O)c1cccc(COc2ccc3[nH]c(SCC(=O)c4ccc(O)c(O)c4)nc3c2)c1`, 16 µM.
On the same count and under the same terms, the result for `CCCC(Sc1nc2ccccc2[nH]1)C(=O)c1ccc(O)c(O)c1` (stereo not drawn) reads greater than 500 µM; that for `COc1ccc2[nH]c(SCC(=O)c3ccc(O)c(O)c3)nc2c1`, 42 µM.
Still for that read-out and setting: the result for `O=C(CSc1nc2ccccc2[nH]1)c1cc(O)cc(O)c1` reads greater than 500 µM; that for `O=C(CSc1nnc(-c2ccccc2)[nH]1)c1ccc(O)c(O)c1`, 55 µM; that for `O=C(CSc1ccc2ccccc2n1)c1ccc(O)c(O)c1`, 160 µM.
For `O=C(O)c1cccc(COc2ccc3[nH]c(SCC(=O)c4ccc(O)c(O)c4)nc3c2)c1`, the concentration for half-maximal inhibition (IC50) was 95 µM.

In another test the target is T1, Glucagon receptor. Kind of test: Compound was evaluated for its binding affinity towards cloned human Glucagon receptor in BHK cells. The class given is cell-based. Summed up:
as §1
For the molecule `O=C(CSc1nc2ccccc2[nH]1)c1ccc(O)c(O)c1`, the IC50 is 20 µM.
